Reference: ChEMBL document CHEMBL5385937
Blank lines part the entries; values can stand above or below the compound they belong to. Calls of active or inactive are those of the source. The rule behind the calls is not given here.

Key:
[1] = biological target: Indoleamine 2,3-dioxygenase 1 (Homo sapiens) (UniProt P14902); test: Inhibition of IDO1 in human BXPC-3 cells assessed as reduction in IFNgamma induced kynurenine level at 10 uM incubated for 48 hrs by LC-MS analysis; type: cell-based
Procedure, shortened: (§1)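 BxPC-3 cells were seeded at 20,000/well in phenol-red-free medium. After 24 h, 50 ng/mL IFN-γ and 380 μM Trp were added together with compound for 48 h. Supernatant was acidified with trichloroacetic acid (7% final), kept 15 min at room temperature and centrifuged. Kyn and Trp were quantified by HPLC-MS/MS.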

[2] = biological target: Indoleamine 2,3-dioxygenase 1 (Homo sapiens) (UniProt P14902); test: Inhibition of recombinant human IDO1 expressed in Escherichia coli BL21(DE3) preincubated for 40 mins followed by Trp addition and measured after 60 mins by LC-MS analysis; conditions: time 100.0 min
[3] = biological target: Indoleamine 2,3-dioxygenase 1 (Homo sapiens) (UniProt P14902); test: Inhibition of IDO1 in human BXPC-3 cells assessed as increase in Trp level at 10 uM incubated for 48 hrs in presence of IFNgamma by LC-MS analysis; type: cell-based; procedure, shortened: as §1
[4] = biological target: Indoleamine 2,3-dioxygenase 1 (Homo sapiens) (UniProt P14902); test: Inhibition of IDO1 in human BXPC-3 cells assessed as reduction in IFNgamma induced Trp level at 5 mM pretreated with IFNgamma for 24 hrs followed by compound addition for 30 mins prior to Trp addition and measured after 30 mins by HPLC-MS/MS analysis; type: cell-based; conditions: time 25.0 hrs
Procedure, shortened: (§2)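 BxPC-3 cells were kept in Trp-free RPMI for 48 h, then given 50 ng/mL IFN-γ with starvation continued another 24 h. Medium was replaced by Trp-free medium containing compound for 30 min. 50 μM Trp was then added for 30 min. Supernatant Trp was measured by HPLC-MS/MS after 7% trichloroacetic acid precipitation; mean ± SD, n = 3.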

[5] = biological target: T1, Bifunctional epoxide hydrolase 2 (Homo sapiens) (UniProt P34913); conditions: HAP1, dose 500.0 nM
T1 sequence (whole entry): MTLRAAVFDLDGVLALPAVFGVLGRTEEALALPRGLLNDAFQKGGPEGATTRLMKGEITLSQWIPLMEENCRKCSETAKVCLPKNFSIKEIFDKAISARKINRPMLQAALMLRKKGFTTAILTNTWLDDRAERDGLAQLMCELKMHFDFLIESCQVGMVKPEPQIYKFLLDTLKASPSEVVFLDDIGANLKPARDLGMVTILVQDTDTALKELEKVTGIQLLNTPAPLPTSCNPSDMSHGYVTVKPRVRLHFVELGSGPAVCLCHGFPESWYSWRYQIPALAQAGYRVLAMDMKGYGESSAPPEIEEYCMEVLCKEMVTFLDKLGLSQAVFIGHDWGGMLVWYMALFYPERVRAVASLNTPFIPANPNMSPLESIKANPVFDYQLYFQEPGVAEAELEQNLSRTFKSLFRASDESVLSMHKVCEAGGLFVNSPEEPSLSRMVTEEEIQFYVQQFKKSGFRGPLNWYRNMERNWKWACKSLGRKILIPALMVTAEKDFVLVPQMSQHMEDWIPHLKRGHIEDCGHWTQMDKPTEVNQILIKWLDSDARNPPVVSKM

[6] = biological target: Indoleamine 2,3-dioxygenase 1 (Homo sapiens) (UniProt P14902); test: Inhibition of IDO1 in human HeLa cells assessed as reduction in IFNgamma induced IDO1 protein expression level incubated for 24 hrs by immunoblotting analysis; type: cell-based
Procedure, shortened: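 HeLa cells were plated at 250,000/well and grown 24 h, then exposed to 50 ng/mL IFN-γ and compound for 24 h. Cells were lysed in Laemmli buffer and 20–100 μg protein was resolved on 10% gels. Blots were probed with anti-IDO1 (1:5,000) and IRDye secondaries. IDO1 was normalized to vinculin; mean ± SD, n = 4.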

[7] = biological target: Indoleamine 2,3-dioxygenase 1 (Homo sapiens) (UniProt P14902); test: Inhibition of IDO1 in human HeLa cells assessed as reduction in IFNgamma induced IDO1 mRNA expression level incubated for 24 hrs by qPCR analysis; type: cell-based
Procedure, shortened: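 HeLa cells were plated at 250,000/well and grown 24 h, then treated with 50 ng/mL IFN-γ plus compound for 24 h. Total RNA was extracted with on-column DNase digestion, and cDNA was made from 800 ng RNA. IDO1 mRNA was quantified by qPCR; mean ± SD, n = 3.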

[8] = biological target: Indoleamine 2,3-dioxygenase 1 (Homo sapiens) (UniProt P14902); test: Inhibition of IDO1 in human BXPC-3 cells assessed as reduction in IFNgamma induced Trp level at 5 uM pretreated with IFNgamma for 24 hrs followed by compound addition for 30 mins prior to Trp addition and measured after 30 mins by HPLC-MS/MS analysis; type: cell-based; conditions: time 25.0 hrs; procedure, shortened: as §2
[9] = biological target: Indoleamine 2,3-dioxygenase 1 (Homo sapiens) (UniProt P14902); test: Inhibition of IDO1 in HEK293T cells assessed as reduction in IFNgamma induced IDO1 protein expression incubated for 48 hrs; type: cell-based

Indoleamine 2,3-dioxygenase 1 (Homo sapiens), sequence (P14902 whole entry, looked up): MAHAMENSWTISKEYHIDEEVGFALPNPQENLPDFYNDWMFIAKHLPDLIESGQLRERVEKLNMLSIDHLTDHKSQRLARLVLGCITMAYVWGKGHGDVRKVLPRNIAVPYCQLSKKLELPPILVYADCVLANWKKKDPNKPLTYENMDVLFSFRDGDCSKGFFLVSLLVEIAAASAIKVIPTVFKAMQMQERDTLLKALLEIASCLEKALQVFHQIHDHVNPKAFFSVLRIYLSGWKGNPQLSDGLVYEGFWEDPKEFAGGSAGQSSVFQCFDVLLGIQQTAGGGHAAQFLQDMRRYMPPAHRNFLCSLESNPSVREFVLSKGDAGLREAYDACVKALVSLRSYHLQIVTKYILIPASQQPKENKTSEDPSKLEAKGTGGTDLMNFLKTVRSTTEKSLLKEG

- inhibition [1]: Active
- inhibition [2]: inactive
- inhibition [3]: Dose-Dependent Effect
SMILES: O=C(c1cn(CCOc2ccc3c(c2)OCO3)c2ccc(Br)cc12)C(F)(F)F

- inhibition [4]: Active
SMILES: CC(C)C[C@H](N)C(=O)O

- inhibition [5]: Active
SMILES: NS(=O)(=O)NCCNc1nonc1/C(=N/O)Nc1ccc(F)c(Br)c1

- inhibition [2]: inactive
- inhibition [6]: inactive
- inhibition [7]: inactive
- inhibition [8]: inactive
- inhibition [9]: inactive
SMILES: O=C(Cn1cc(C(=O)C(F)(F)F)c2cc(Br)ccc21)NC1CCCCCC1
